Laboratory results as given in ChEMBL document CHEMBL1649147, “Antistaphylococcal activity of dihydrophthalazine antifolates, a family of novel antibacterial drugs” (2009).
Converted amounts (≈) assume the structure as drawn.

What was measured:
[1] = tested on: Staphylococcus epidermidis; assay: Antibacterial activity against methicillin-susceptible coagulase-negative Staphylococcus epidermidis 051 after 38 passages by agar dilution method; type: functional
Procedure, shortened: (§1)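 Daily serial passage for up to 50 days at 35°C for 24 h in 1 ml MHB. […] Each transfer used 10 µl from the tube nearest the MIC (1–2 dilutions below) with the same turbidity as the drug-free control. […] MICs were measured by agar dilution, with changes given as log2 steps.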

[2] = tested on: Staphylococcus epidermidis; assay: Antibacterial activity against methicillin-susceptible coagulase-negative Staphylococcus epidermidis 057 after 15 passages by agar dilution method; type: functional; procedure, shortened: as §1
Staphylococcus aureus [3] = assay: Antibacterial activity against Staphylococcus aureus ATCC 43300 assessed as change in MIC by agar dilution method after serial passages in presence of antibiotic relative to control; type: functional
Procedure, shortened: (§2)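 Serial passage under drug. Inoculum was ~1 × 10^6 CFU/ml from overnight MHA growth, in 1 ml MHB at 35°C for 24 h. Drug ranged from 4 log2 steps above to 3 log2 steps below the MIC. […] MIC change is given as log2 steps.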

[4] = tested on: Staphylococcus epidermidis; assay: Antibacterial activity against coagulase-negative Staphylococcus epidermidis 057 assessed as change in MIC by agar dilution method after serial passages in the absence of antibiotic relative to control; type: functional
Procedure, shortened: (§3)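 After drug-selective serial passage, selected clones were passaged 10 times in antibiotic-free MHB. MICs were then redetermined, and the change is expressed as log2 dilution steps.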

[5] = tested on: Staphylococcus epidermidis; assay: Antibacterial activity against coagulase-negative Staphylococcus epidermidis 197 assessed as change in MIC by agar dilution method after serial passages in presence of antibiotic relative to control; type: functional; procedure, shortened: as §2
[6] = tested on: Staphylococcus epidermidis; assay: Antibacterial activity against coagulase-negative Staphylococcus epidermidis 225 assessed as change in MIC by agar dilution method after serial passages in the absence of antibiotic relative to control; type: functional; procedure, shortened: as §3
Staphylococcus aureus [7] = assay: Antibacterial activity against Staphylococcus aureus 145 after 47 passages by agar dilution method; type: functional; procedure, shortened: as §2
Staphylococcus aureus [8] = assay: Antibacterial activity against Staphylococcus aureus 145 after 10 passages in MHB without antibiotic by agar dilution method; type: functional; procedure, shortened: as §3
[9] = tested on: Staphylococcus epidermidis; assay: Antibacterial activity against coagulase-negative Staphylococcus epidermidis 051 after 38 passages by agar dilution method; type: functional; procedure, shortened: as §2
[10] = tested on: Staphylococcus epidermidis; assay: Antibacterial activity against coagulase-negative Staphylococcus epidermidis 051 after 10 passages in MBH without antibiotic by agar dilution method; type: functional; procedure, shortened: as §3
Staphylococcus aureus [11] = assay: Antibacterial activity against methicillin-susceptible Staphylococcus aureus by agar dilution method; type: functional
Procedure, shortened: (§4)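 Agar dilution on Mueller-Hinton agar per CLSI guidelines. S. aureus ATCC 29213 and E. faecalis ATCC 29212 were run with each set, and test MICs were accepted only when the control strains fell within acceptable ranges.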

Staphylococcus aureus [12] = assay: Antibacterial activity against methicillin-resistant Staphylococcus aureus by agar dilution method; type: functional; procedure, shortened: as §4
Staphylococcus aureus [13] = assay: Antibacterial activity against Tmp-susceptible coagulase-negative Staphylococcus aureus by agar dilution method; type: functional
Procedure, shortened: (§5)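 MICs by agar dilution on Mueller-Hinton agar following CLSI guidelines. S. aureus ATCC 29213 and E. faecalis ATCC 29212 were run as quality controls with each set, and test-strain MICs were kept only if control MICs fell within acceptable ranges.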

Staphylococcus aureus [14] = assay: Antibacterial activity against methicillin-resistant Staphylococcus aureus ATCC 43300 by broth macrodilution method; type: functional; conditions: ATCC43300
Staphylococcus aureus [15] = assay: Antibacterial activity against vancomycin-resistant Staphylococcus aureus VRS1 by broth macrodilution method; type: functional
Procedure, shortened: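 Michigan VRSA strain, one of 12 staphylococci later used in time-kill studies. MIC was determined by broth macrodilution and reported in μg/ml.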

[16] = tested on: Staphylococcus epidermidis; assay: Antibacterial activity against methicillin-resistant coagulase-negative Staphylococcus epidermidis 074 by broth macrodilution method; type: functional
[17] = tested on: Staphylococcus epidermidis; assay: Antibacterial activity against methicillin-resistant coagulase-negative Staphylococcus epidermidis 197 by broth macrodilution method; type: functional
[18] = tested on: Staphylococcus epidermidis; assay: Antibacterial activity against methicillin-resistant coagulase-negative Staphylococcus epidermidis 225 by broth macrodilution method; type: functional
Staphylococcus aureus [19] = assay: Antibacterial activity against methicillin-susceptible Staphylococcus aureus ATCC 29213 after 50 passages by agar dilution method; type: functional; conditions: ATCC29213; procedure, shortened: as §1
Staphylococcus aureus [20] = assay: Antibacterial activity against methicillin-susceptible, vancomycin-intermediate Staphylococcus aureus 505 after 50 passages by agar dilution method; type: functional; procedure, shortened: as §1
[21] = tested on: Staphylococcus epidermidis; assay: Antibacterial activity against coagulase-negative Staphylococcus epidermidis 225 after 10 passages in MBH without antibiotic by agar dilution method; type: functional; procedure, shortened: as §3
[22] = tested on: Staphylococcus epidermidis; assay: Antibacterial activity against coagulase-negative Staphylococcus epidermidis 345 after 33 passages by agar dilution method; type: functional; procedure, shortened: as §2
[23] = tested on: Staphylococcus epidermidis; assay: Antibacterial activity against coagulase-negative Staphylococcus epidermidis 057 after 15 passages by agar dilution method; type: functional; procedure, shortened: as §2
Staphylococcus aureus [24] = assay: Antibacterial activity against methicillin-resistant and vancomycin-resistant Staphylococcus aureus VRS1 by agar dilution method; type: functional; procedure, shortened: as §4
[25] = tested on: Staphylococcus epidermidis; assay: Antibacterial activity against coagulase-negative Staphylococcus epidermidis 225 by agar dilution method; type: functional; procedure, shortened: as §5
[26] = tested on: Staphylococcus epidermidis; assay: Antibacterial activity against methicillin-resistant, Linezolid non-susceptible coagulase-negative Staphylococcus epidermidis 345 by agar dilution method; type: functional
[27] = tested on: coagulase-negative staphylococci; assay: Antibacterial activity against Tmp-susceptible coagulase-negative staphylococci by agar dilution method
[28] = tested on: Staphylococcus epidermidis; assay: Antibacterial activity against methicillin-susceptible coagulase-negative Staphylococcus epidermidis 051 after 50 passages by agar dilution method; type: functional
Procedure, shortened: (§6)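 Daily serial passage for up to 50 days at 35°C for 24 h in 1 ml MHB. Each transfer used 10 µl from the tube nearest the MIC (1–2 dilutions below) with the same turbidity as the drug-free control. MICs were measured by agar dilution, with changes given as log2 steps.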

[29] = tested on: Staphylococcus epidermidis; assay: Antibacterial activity against methicillin-susceptible coagulase-negative Staphylococcus epidermidis 057 after 23 passages by agar dilution method; type: functional; procedure, shortened: as §1
[30] = tested on: Staphylococcus epidermidis; assay: Antibacterial activity against methicillin-resistant, vancomycin-intermediate coagulase-negative Staphylococcus epidermidis 225 after 36 passages by agar dilution method; type: functional; procedure, shortened: as §1
[31] = tested on: Staphylococcus epidermidis; assay: Antibacterial activity against methicillin-resistant, Linezolid non-susceptible coagulase-negative Staphylococcus epidermidis 345 after 50 passages by agar dilution method; type: functional; procedure, shortened: as §6
[32] = tested on: Staphylococcus epidermidis; assay: Antibacterial activity against coagulase-negative Staphylococcus epidermidis 051 after 50 passages by agar dilution method; type: functional; procedure, shortened: as §2
[33] = tested on: Staphylococcus epidermidis; assay: Antibacterial activity against coagulase-negative Staphylococcus epidermidis 057 after 23 passages by agar dilution method; type: functional; procedure, shortened: as §2
Staphylococcus aureus [34] = assay: Antibacterial activity against methicillin-resistant Staphylococcus aureus 145 after 50 passages by agar dilution method; type: functional; procedure, shortened: as §2
[35] = tested on: Staphylococcus epidermidis; assay: Antibacterial activity against coagulase-negative Staphylococcus epidermidis 345 after 50 passages by agar dilution method; type: functional; procedure, shortened: as §2
[36] = tested on: Staphylococcus epidermidis; assay: Antibacterial activity against methicillin-susceptible coagulase-negative Staphylococcus epidermidis 057 after 50 passages by agar dilution method; type: functional; procedure, shortened: as §6
[37] = tested on: Staphylococcus epidermidis; assay: Antibacterial activity against methicillin-resistant, vancomycin-intermediate coagulase-negative Staphylococcus epidermidis 225 after 50 passages by agar dilution method; type: functional; procedure, shortened: as §1
Staphylococcus aureus [38] = assay: Antibacterial activity against Staphylococcus aureus 145 after 37 passages by agar dilution method; type: functional; procedure, shortened: as §2
Staphylococcus aureus [39] = assay: Antibacterial activity against vancomycin-resistant Staphylococcus aureus VRS1 after 15 passages by agar dilution method; type: functional; procedure, shortened: as §1
Staphylococcus aureus [40] = assay: Antibacterial activity against methicillin-resistant Staphylococcus aureus 145 after 37 passages by agar dilution method; type: functional; procedure, shortened: as §2
Staphylococcus aureus [41] = assay: Antibacterial activity against methicillin-resistant and vancomycin-resistant Staphylococcus aureus VRS1 after 15 passages by agar dilution method; type: functional; procedure, shortened: as §1

Compound	fold change (FC) (Staphylococcus aureus [3])	fold change (FC) [4]	fold change (FC) [5]	fold change (FC) [6]	MIC (Staphylococcus aureus [8]) [µg/mL]	MIC [10] [µg/mL]	MIC50 (Staphylococcus aureus [11]) [µg/mL]	MIC90 (Staphylococcus aureus [11]) [µg/mL]	MIC50 (Staphylococcus aureus [12]) [µg/mL]	MIC90 (Staphylococcus aureus [12]) [µg/mL]	MIC (Staphylococcus aureus [13]) [µg/mL]	MIC (Staphylococcus aureus [14]) [µg/mL]	MIC (Staphylococcus aureus [15]) [µg/mL]	MIC [16] [µg/mL]	MIC [17] [µg/mL]	MIC [18] [µg/mL]	MIC (Staphylococcus aureus [19]) [µg/mL]	MIC (Staphylococcus aureus [20]) [µg/mL]	MIC [21] [µg/mL]	MIC (Staphylococcus aureus [24]) [µg/mL]	further results
COc1cc(Cc2cnc(N)nc2N)cc(/C=C/C(=O)N2N=Cc3ccccc3C2c2cnc(N(C)C)nc2)c1OC (stereo unspecified)	5	-1	1	-7	> 128	4 (≈ 7.07 µM)	0.03 (≈ 0.053 µM)	0.25 (≈ 0.442 µM)	0.03 (≈ 0.053 µM)	0.125 (≈ 0.221 µM)	≤ 0.008	0.03 (≈ 0.053 µM)	0.5 (≈ 0.884 µM)	0.06 (≈ 0.106 µM)	0.03 (≈ 0.053 µM)	0.125 (≈ 0.221 µM)	0.5 (≈ 0.884 µM)	8 (≈ 14.1 µM)	2 (≈ 3.54 µM)	0.25 (≈ 0.442 µM)	MIC [1]: > 128 µg/mL; MIC [2]: > 128 µg/mL; MIC (Staphylococcus aureus [7]): > 128 µg/mL; MIC [9]: > 128 µg/mL; MIC [22]: > 128 µg/mL; MIC [23]: > 128 µg/mL; MIC [25]: 0.25 µg/mL (≈ 0.442 µM); MIC [26]: 0.06 µg/mL (≈ 0.106 µM); MIC50 [27]: 0.016 µg/mL (≈ 0.0283 µM); MIC90 [27]: 0.03 µg/mL (≈ 0.053 µM)
COc1cc(Cc2cnc(N)nc2N)cc(/C=C/C(=O)N2N=Cc3ccccc3C2c2cnc(N3CCOCC3)nc2)c1OC (stereo unspecified)	5	-1	4	-7	128 (≈ 211 µM)	1 (≈ 1.65 µM)	0.03 (≈ 0.0494 µM)	0.25 (≈ 0.411 µM)	0.03 (≈ 0.0494 µM)	0.25 (≈ 0.411 µM)	≤ 0.008	0.03 (≈ 0.0494 µM)	1 (≈ 1.65 µM)	0.25 (≈ 0.411 µM)	0.06 (≈ 0.0987 µM)	0.25 (≈ 0.411 µM)	1 (≈ 1.65 µM)	2 (≈ 3.29 µM)	2 (≈ 3.29 µM)	1 (≈ 1.65 µM)	MIC [28]: 64 µg/mL (≈ 105 µM); MIC [29]: > 128 µg/mL; MIC [30]: > 128 µg/mL; MIC [31]: 4 µg/mL (≈ 6.58 µM); MIC [32]: 64 µg/mL (≈ 105 µM); MIC [33]: > 128 µg/mL; MIC (Staphylococcus aureus [34]): 128 µg/mL (≈ 211 µM); MIC [35]: 4 µg/mL (≈ 6.58 µM); MIC [25]: 0.25 µg/mL (≈ 0.411 µM); MIC [26]: 0.06 µg/mL (≈ 0.0987 µM); MIC50 [27]: 0.03 µg/mL (≈ 0.0494 µM); MIC90 [27]: 0.06 µg/mL (≈ 0.0987 µM)
COc1ncc(C2c3ccccc3C=NN2C(=O)/C=C/c2cc(Cc3cnc(N)nc3N)cc(OC)c2OC)cn1 (stereo unspecified)	7	0	5	-4	16 (≈ 29 µM)	16 (≈ 29 µM)	0.03 (≈ 0.0543 µM)	0.25 (≈ 0.452 µM)	0.03 (≈ 0.0543 µM)	0.25 (≈ 0.452 µM)	≤ 0.008	0.03 (≈ 0.0543 µM)	1 (≈ 1.81 µM)	0.06 (≈ 0.109 µM)	0.008 (≈ 0.0145 µM)	0.25 (≈ 0.452 µM)	8 (≈ 14.5 µM)	1 (≈ 1.81 µM)	8 (≈ 14.5 µM)	0.5 (≈ 0.905 µM)	MIC [28]: 64 µg/mL (≈ 116 µM); MIC [36]: 128 µg/mL (≈ 232 µM); MIC [37]: 128 µg/mL (≈ 232 µM); MIC [31]: 16 µg/mL (≈ 29 µM); MIC (Staphylococcus aureus [38]): > 128 µg/mL; MIC (Staphylococcus aureus [39]): > 128 µg/mL; MIC [32]: 64 µg/mL (≈ 116 µM); MIC (Staphylococcus aureus [40]): > 128 µg/mL; MIC (Staphylococcus aureus [41]): > 128 µg/mL; MIC [35]: 16 µg/mL (≈ 29 µM); MIC [25]: 0.25 µg/mL (≈ 0.452 µM); MIC [26]: 0.125 µg/mL (≈ 0.226 µM); MIC50 [27]: 0.016 µg/mL (≈ 0.029 µM); MIC90 [27]: 0.03 µg/mL (≈ 0.0543 µM)
